Results collected from several papers.
Compare with care: the assays were run in different laboratories.

CNC(=O)[C@H](Cc1c[nH]cn1)NC(=O)CN(CCCc1ccccc1)CC(=O)O
kinetic solubility (PBS; 24 h, pH 7.4): 170 µM

CCCCOC(=O)NS(=O)(=O)c1sc(CC(C)C)cc1-c1ccc2c(c1)CCN(C(C)=O)C2
kinetic solubility (aqueous buffer; pH 7.4, 37 °C): 45 µM

CNC(=O)[C@H](Cc1c[nH]cn1)NC(=O)CN(CCCc1ccccc1)CC(=O)OC
kinetic solubility (PBS; 24 h, pH 7.4): 179 µM

CCCCOC(=O)NS(=O)(=O)c1sc(CC(C)C)cc1-c1ccc(OC(F)(F)F)c(Cn2ccnc2)c1
kinetic solubility (aqueous buffer; pH 7.4, 37 °C): 52 µM

CC(=O)Nc1cc(Nc2cc(NC3CC3)n3ncc(C#N)c3n2)ccc1N1CCC[C@H](O)C1
kinetic solubility (shake flask; PBS; 24 h, pH 7.4, 22 °C): 37 µg/mL

O=C(/C=C/c1cccnc1)NCCCCC1CCN(C(=O)c2ccccc2)CC1
kinetic solubility (PBS; 90 min, pH 7.4): 225 µM

CC(=O)Nc1cc(Nc2cc(NC3CC3)n3ncc(C#N)c3n2)ccc1N(C)[C@@H]1CCOC1
kinetic solubility (shake flask; PBS; 24 h, pH 7.4, 22 °C): 25 µg/mL

Cc1cc(Nc2ccc(C(F)(F)F)cc2)c2ccccc2n1
kinetic solubility (PBS; pH 6.5): 83 µM

CN[C@H]1CCN(c2ccc(Nc3cc(NC4CC4)n4ncc(C#N)c4n3)cc2NC(C)=O)C1
kinetic solubility (shake flask; PBS; 24 h, pH 7.4, 22 °C): 49 µg/mL

O=C(O)CN(CCCc1ccccc1)CC(=O)N[C@H](CO)Cc1c[nH]cn1
kinetic solubility (PBS; 24 h, pH 7.4): 180 µM

CC[C@H](NC(=O)[C@H](CS(=O)(=O)CC1CC1)N[C@@H](c1ccc(F)cc1)C(F)(F)F)C(=O)C(=O)NC1CC1
kinetic solubility (PBS; pH 7.4): 223 µM

CNC(=O)[C@H](Cc1c[nH]cn1)NC(=O)CN(CC(=O)O)Cc1ccccc1
kinetic solubility (PBS; 24 h, pH 7.4): 151 µM

Fc1ccc(Nc2c(-c3ccccn3)nc3ccc(C4CC4)cn23)cc1
kinetic solubility (aqueous buffer; 24 h): 3 µM

CN[C@H]1CCCN(c2ccc(Nc3cc(NC4CC4)n4ncc(C#N)c4n3)cc2NC(C)=O)C1
kinetic solubility (shake flask; PBS; 24 h, pH 7.4, 22 °C): 54 µg/mL

CCCC#Cc1ccc([C@@H](CO)C(=O)N[C@H](C)c2ccccc2)cc1
kinetic solubility (PBS; pH 7.4): 7.4 µM

COC(=O)[C@H](Cc1c[nH]cn1)NC(=O)CN(CCCc1ccccc1)CC(=O)O
kinetic solubility (PBS; 24 h, pH 7.4): 199 µM

CCc1cnc2c(c1)[C@@H](N1CCOc3c(cc(Cn4ccnc4)cc3-c3cn(C)nc3C(F)(F)F)C1=O)CCC2
kinetic solubility (PBS; 1 h, pH 7.4): 74 µM

CC(=O)Nc1cc(Nc2cc(NC3CC3)n3ncc(C#N)c3n2)ccc1N1CCNCC1
kinetic solubility (shake flask; PBS; 24 h, pH 7.4, 22 °C): 52 µg/mL

Cc1cc(Nc2ccc(S(F)(F)(F)(F)F)cc2)n2ccnc2n1
kinetic solubility (simulated gastric fluid; pH 2, acidic): > 285 µM

CCCCOC(=O)NS(=O)(=O)c1sc(CC(C)C)cc1-c1ccc2c(c1)CN(C(C)=O)CC2
kinetic solubility (aqueous buffer; pH 7.4, 37 °C): 31 µM

CC(=O)Nc1cc(Nc2cc(NC3CC3)n3ncc(C#N)c3n2)ccc1N[C@@H]1CCCOC1
kinetic solubility (shake flask; PBS; 24 h, pH 7.4, 22 °C): 2.4 µg/mL
